Laboratory results taken from ChEMBL document CHEMBL1137378, “Antibacterial agent discovery using thymidylate synthase biolibrary screening” (J Med Chem, 2006).
In brackets after ≈: the same amount, converted by molar mass.

Columns and labels:
Staphylococcus aureus [1] = test: Antibacterial activity against Staphylococcus aureus 341; type: functional
Procedure, shortened: (§1)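 Wild-type strain panel (18 Gram-positive and Gram-negative strains). Bacteria grown in Mueller-Hinton broth at 37 °C for 24 h. Exponentially growing cultures diluted in sterile liquid medium to a final inoculum of about 1 × 10⁴ CFU/mL, then exposed to increasing compound concentrations. MIC taken as the lowest concentration with no evident bacterial growth.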

[2] = test system: Staphylococcus saprophyticus; test: Antibacterial activity against Staphylococcus saprophyticus ATCC 15305; type: functional; procedure, shortened: as §1
Listeria monocytogenes [3] = test: Antibacterial activity against Listeria monocytogenes 7; type: functional; procedure, shortened: as §1
Escherichia coli [4] = test: Antibacterial activity against Escherichia coli 292; type: functional; procedure, shortened: as §1
[5] = test system: Staphylococcus haemolyticus; test: Antibacterial activity against Staphylococcus haemolyticus ATCC 2997; type: functional; procedure, shortened: as §1
Listeria monocytogenes [6] = test: Antibacterial activity against Listeria monocytogenes 6; type: functional; procedure, shortened: as §1
Listeria monocytogenes [7] = test: Antibacterial activity against Listeria monocytogenes 5; type: functional; procedure, shortened: as §1
Dihydrofolate reductase = biological target: T1, Dihydrofolate reductase (Homo sapiens, UniProt P00374); test: Inhibition of human dihydrofolate reductase
T1 sequence (P00374 whole entry): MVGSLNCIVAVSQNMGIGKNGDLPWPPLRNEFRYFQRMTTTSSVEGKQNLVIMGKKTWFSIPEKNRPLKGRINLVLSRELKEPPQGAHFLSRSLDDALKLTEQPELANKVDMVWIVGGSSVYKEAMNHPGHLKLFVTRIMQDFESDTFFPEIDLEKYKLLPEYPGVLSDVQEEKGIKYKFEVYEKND
Procedure, shortened: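 Purified human DHFR assayed spectrophotometrically at 25 °C by the fall in A340 on DHF reduction. Ki from steady-state kinetics.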

Listeria monocytogenes [8] = test: Antibacterial activity against Listeria monocytogenes ATCC 4428; type: functional; procedure, shortened: as §1
Escherichia coli [9] = test: Antibacterial activity against Escherichia coli 256; type: functional; procedure, shortened: as §1
Listeria monocytogenes [10] = test: Antibacterial activity against Listeria monocytogenes 3; type: functional; procedure, shortened: as §1
Listeria monocytogenes [11] = test: Antibacterial activity against Listeria monocytogenes 8; type: functional; procedure, shortened: as §1
Staphylococcus aureus [12] = test: Antibacterial activity against Staphylococcus aureus ATCC 29213; type: functional; procedure, shortened: as §1
Thymidylate synthase [13] = biological target: T2, Thymidylate synthase (Cryptococcus neoformans var. neoformans B-3501A, UniProt P0CS13); test: Inhibition of Cryptococcus neoformans thymidylate synthase
T2 sequence (P0CS13 whole entry): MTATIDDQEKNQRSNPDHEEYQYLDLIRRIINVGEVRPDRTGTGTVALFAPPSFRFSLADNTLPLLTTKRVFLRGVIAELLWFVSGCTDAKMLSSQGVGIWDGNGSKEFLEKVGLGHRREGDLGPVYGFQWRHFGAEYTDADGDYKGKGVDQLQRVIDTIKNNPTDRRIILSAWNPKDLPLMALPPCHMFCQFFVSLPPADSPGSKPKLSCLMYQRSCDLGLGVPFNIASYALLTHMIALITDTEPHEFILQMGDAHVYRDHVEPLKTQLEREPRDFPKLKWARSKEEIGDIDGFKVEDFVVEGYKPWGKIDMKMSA

Staphylococcus aureus [14] = test: Antibacterial activity against Staphylococcus aureus 343; type: functional; procedure, shortened: as §1
Staphylococcus aureus [15] = test: Antibacterial activity against Staphylococcus aureus K28; type: functional; procedure, shortened: as §1
Enterococcus faecalis = test: Antibacterial activity against Enterococcus faecalis ATCCC29212; type: functional; procedure, shortened: as §1
Streptococcus = test: Antibacterial activity against Streptococcus 42; type: functional; procedure, shortened: as §1
Citrobacter = test: Antibacterial activity against Citrobacter 224; type: functional; procedure, shortened: as §1
Listeria monocytogenes [16] = test: Antibacterial activity against Listeria monocytogenes 4; type: functional; procedure, shortened: as §1
[17] = Specificity Index, Ki for human thymidylate synthase/Ki for Escherichia coli thymidylate synthase
Homo sapiens = species on record: Homo sapiens; test: Selectivity Index, Ki for human dihydrofolate reductase/Ki for human thymidylate synthase
Thymidylate synthase [18] = biological target: Thymidylate synthase (Escherichia coli, UniProt C3SWJ7); test: Inhibition of Escherichia coli thymidylate synthase
Chain of Thymidylate synthase (Escherichia coli, UniProt C3SWJ7) (C3SWJ7 whole entry): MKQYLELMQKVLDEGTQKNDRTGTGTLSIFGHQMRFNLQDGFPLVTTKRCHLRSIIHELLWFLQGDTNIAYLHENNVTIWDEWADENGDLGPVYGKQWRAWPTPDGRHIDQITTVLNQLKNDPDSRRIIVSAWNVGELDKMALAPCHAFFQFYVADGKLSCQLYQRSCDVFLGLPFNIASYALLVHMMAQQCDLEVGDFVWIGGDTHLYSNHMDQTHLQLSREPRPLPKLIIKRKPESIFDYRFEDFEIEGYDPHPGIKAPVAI

[19] = Specificity Index, Ki for human thymidylate synthase/Ki for Lactobacillus casei thymidylate synthase
[20] = Specificity Index, Ki for human thymidylate synthase/Ki for Cryptococcus neoformans thymidylate synthase
Procedure, shortened: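 Specificity index is Ki of hTS divided by Ki of the pathogen TS (LcTS, EcTS or CnTS). Each enzyme was purified to >95% and assayed spectrophotometrically at 340 nm, 20 °C. Buffer was TES 50 mM pH 7.4 with MgCl2, formaldehyde, EDTA and 2-mercaptoethanol, plus dUMP 100 µM, mTHF 140 µM and enzyme 0.07 µM.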

Vero [21] = test: Cytotoxicity against Vero cells measured as percent of cell growth at 12.05 mg/L relative to control by MTT assay; type: functional, Chlorocebus sabaeus
Procedure, shortened: (§2)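 VERO cells grown in MEM with 5% heat-inactivated (56 °C, 30 min) FCS, penicillin, streptomycin and L-glutamine. Cultures were watched for 2 days and live cells counted. Cells were then exposed to increasing compound concentrations; wells with cells only served as control. After 24 h, mitochondrial dehydrogenase activity was read by MTT. Trypan blue exclusion was also run.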

Vero [22] = test: Cytotoxicity against Vero cells measured as percent of cell growth at 25 mg/L relative to control by MTT assay; type: functional, Chlorocebus sabaeus; procedure, shortened: as §2
Vero [23] = test: Cytotoxicity against Vero cells measured as percent of cell growth at 50 mg/L relative to control by MTT assay; type: functional, Chlorocebus sabaeus; procedure, shortened: as §2
Vero [24] = test: Cytotoxicity against Vero cells measured as percent of cell growth at 6.25 mg/L relative to control by MTT assay; type: functional, Chlorocebus sabaeus; procedure, shortened: as §2
Thymidylate synthase [25] = biological target: Thymidylate synthase (Homo sapiens, UniProt P04818); test: Inhibition of human thymidylate synthase
Chain of Thymidylate synthase (Homo sapiens, UniProt P04818) (P04818 whole entry): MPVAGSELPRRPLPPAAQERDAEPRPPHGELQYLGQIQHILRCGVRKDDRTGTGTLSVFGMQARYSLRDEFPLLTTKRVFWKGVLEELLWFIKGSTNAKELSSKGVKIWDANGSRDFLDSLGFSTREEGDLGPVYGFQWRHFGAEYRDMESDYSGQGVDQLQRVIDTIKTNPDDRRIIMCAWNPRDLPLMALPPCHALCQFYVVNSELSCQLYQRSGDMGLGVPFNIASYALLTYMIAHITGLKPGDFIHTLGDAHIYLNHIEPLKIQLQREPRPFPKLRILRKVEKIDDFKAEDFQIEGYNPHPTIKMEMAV

Vero [26] = test: Cytotoxicity against Vero cells measured as percent of cell growth at 1.56 mg/L relative to control by MTT assay; type: functional, Chlorocebus sabaeus; procedure, shortened: as §2
Thymidylate synthase [27] = biological target: T3, Thymidylate synthase (Lactobacillus casei, UniProt P00469); test: Inhibition of Lactobacillus casei thymidylate synthase; set-up: species or system Lacticaseibacillus casei
T3 sequence (P00469 whole entry): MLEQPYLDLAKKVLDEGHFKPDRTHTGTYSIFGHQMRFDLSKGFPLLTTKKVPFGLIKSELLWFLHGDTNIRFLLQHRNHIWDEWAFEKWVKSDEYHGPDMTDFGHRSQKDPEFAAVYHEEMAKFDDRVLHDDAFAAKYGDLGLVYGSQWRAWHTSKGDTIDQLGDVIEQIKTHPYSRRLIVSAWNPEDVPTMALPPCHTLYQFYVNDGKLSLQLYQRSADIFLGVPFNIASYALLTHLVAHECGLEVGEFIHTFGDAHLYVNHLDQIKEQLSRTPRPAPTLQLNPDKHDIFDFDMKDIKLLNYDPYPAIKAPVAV

Vero [28] = test: Cytotoxicity against Vero cells measured as percent of cell growth at 3.12 mg/L relative to control by MTT assay; type: functional, Chlorocebus sabaeus; procedure, shortened: as §2

| SMILES | MIC (Staphylococcus aureus [1]) [µg/mL] | MIC [2] [µg/mL] | MIC (Listeria monocytogenes [3]) [µg/mL] | MIC (Escherichia coli [4]) [µg/mL] | MIC [5] [µg/mL] | MIC (Listeria monocytogenes [6]) [µg/mL] | MIC (Listeria monocytogenes [7]) [µg/mL] | Ki (Dihydrofolate reductase) [µM] | MIC (Listeria monocytogenes [8]) [µg/mL] | MIC (Escherichia coli [9]) [µg/mL] | MIC (Listeria monocytogenes [10]) [µg/mL] | MIC (Listeria monocytogenes [11]) [µg/mL] | MIC (Staphylococcus aureus [12]) [µg/mL] | Ki (Thymidylate synthase [13]) [µM] | MIC (Staphylococcus aureus [14]) [µg/mL] | MIC (Staphylococcus aureus [15]) [µg/mL] | MIC (Enterococcus faecalis) [µg/mL] | MIC (Streptococcus) [µg/mL] | MIC (Citrobacter) [µg/mL] | MIC (Listeria monocytogenes [16]) [µg/mL] | also measured |
| --- | --- | --- | --- | --- | --- | --- | --- | --- | --- | --- | --- | --- | --- | --- | --- | --- | --- | --- | --- | --- | --- |
| O=C1OC(c2ccc(O)c(F)c2)(c2ccc(O)c(F)c2)c2ccc3ccccc3c21 | 25 (≈ 61.8 µM) | 25 (≈ 61.8 µM) | 25 (≈ 61.8 µM) | > 50 | 25 (≈ 61.8 µM) | 25 (≈ 61.8 µM) | 25 (≈ 61.8 µM) | 109 | 25 (≈ 61.8 µM) | > 50 | 25 (≈ 61.8 µM) | 25 (≈ 61.8 µM) | 25 (≈ 61.8 µM) | 3.5 | 25 (≈ 61.8 µM) | 25 (≈ 61.8 µM) | 25 (≈ 61.8 µM) | 25 (≈ 61.8 µM) | > 50 | 25 (≈ 61.8 µM) | – |
| O=C1OC(c2ccc(O)c(F)c2)(c2ccc(O)c(F)c2)c2ccc(Cl)c3cccc1c23 | 10 (≈ 22.8 µM) | 10 (≈ 22.8 µM) | 10 (≈ 22.8 µM) | > 50 | 10 (≈ 22.8 µM) | 10 (≈ 22.8 µM) | 10 (≈ 22.8 µM) | 12 | 10 (≈ 22.8 µM) | > 50 | 10 (≈ 22.8 µM) | 25 (≈ 57 µM) | 10 (≈ 22.8 µM) | 6.5 | 10 (≈ 22.8 µM) | 10 (≈ 22.8 µM) | 25 (≈ 57 µM) | 10 (≈ 22.8 µM) | > 50 | 10 (≈ 22.8 µM) | Ratio Ki [17]: > 223; Selectivity index (Homo sapiens): < 0.05; Ki (Thymidylate synthase [18]): 1100 nM; Ratio Ki [19]: > 136; Ratio Ki [20]: > 38 |
| O=C1OC(c2ccc(O)c(Br)c2)(c2ccc(O)c(Br)c2)c2cccc3cccc1c23 | 5 (≈ 9.5 µM) | 5 (≈ 9.5 µM) | 1 (≈ 1.9 µM) | > 50 | 5 (≈ 9.5 µM) | 5 (≈ 9.5 µM) | 5 (≈ 9.5 µM) | 15 | 5 (≈ 9.5 µM) | > 50 | 2.5 (≈ 4.75 µM) | 5 (≈ 9.5 µM) | 5 (≈ 9.5 µM) | 13 | 5 (≈ 9.5 µM) | 5 (≈ 9.5 µM) | 10 (≈ 19 µM) | 5 (≈ 9.5 µM) | > 50 | 5 (≈ 9.5 µM) | Ratio Ki [17]: 5; Activity (Vero [21]): 100%; Activity (Vero [22]): 84%; Activity (Vero [23]): 41%; Activity (Vero [24]): 100%; Ki (Thymidylate synthase [25]): 4.7 µM; Selectivity index (Homo sapiens): 3; Ki (Thymidylate synthase [18]): 900 nM; Ratio Ki [19]: 1; Activity (Vero [26]): 100%; Ki (Thymidylate synthase [27]): 6.8 µM; Ratio Ki [20]: 0.4; Activity (Vero [28]): 100% |
